Assay results from ChEMBL document CHEMBL2424622, “Development of amino-pyrimidine inhibitors of c-Jun N-terminal kinase (JNK): kinase profiling guided optimization of a 1,2,3-benzotriazole lead” (Bioorg Med Chem Lett, 2013).

Columns and labels:
[1] = molecular target: Casein kinase I isoform gamma-3 (Homo sapiens) (UniProt Q9Y6M4); experiment: Competitive binding affinity to CSNK1G3 (unknown origin) at 10 uM in presence of ATP relative to control
[2] = molecular target: Fibroblast growth factor receptor 4 (Homo sapiens) (UniProt P22455); experiment: Competitive binding affinity to FGFR4 (unknown origin) at 10 uM in presence of ATP relative to control
Method in brief: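 In vitro ATP-site competition binding assay, part of profiling against a diverse panel of 128 kinases. Each compound was tested at a single concentration of 10 µM. Kinome selectivity was summarized as S15 selectivity scores.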

[3] = molecular target: T1, Serine/threonine-protein kinase 3 (Homo sapiens) (UniProt Q13188); experiment: Competitive binding affinity to MST2 (unknown origin) at 10 uM in presence of ATP relative to control
T1 sequence (whole entry): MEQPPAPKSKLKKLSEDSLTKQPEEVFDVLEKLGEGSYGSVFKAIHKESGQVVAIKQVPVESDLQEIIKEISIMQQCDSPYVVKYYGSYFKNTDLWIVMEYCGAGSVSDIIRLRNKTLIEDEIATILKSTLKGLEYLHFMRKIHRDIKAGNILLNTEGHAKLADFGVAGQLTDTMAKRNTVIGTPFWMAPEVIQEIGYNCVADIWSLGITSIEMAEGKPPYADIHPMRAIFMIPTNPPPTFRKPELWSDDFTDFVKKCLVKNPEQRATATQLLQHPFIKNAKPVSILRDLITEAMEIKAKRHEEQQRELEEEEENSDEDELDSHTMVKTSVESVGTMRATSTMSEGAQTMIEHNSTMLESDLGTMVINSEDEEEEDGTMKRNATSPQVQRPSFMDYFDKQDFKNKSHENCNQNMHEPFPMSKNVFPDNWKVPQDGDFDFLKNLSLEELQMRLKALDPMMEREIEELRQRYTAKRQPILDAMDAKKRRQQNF

[4] = molecular target: T2, Serine/threonine-protein kinase D3 (Homo sapiens) (UniProt O94806); experiment: Competitive binding affinity to PRKD3 (unknown origin) at 10 uM in presence of ATP relative to control
T2 sequence (whole entry): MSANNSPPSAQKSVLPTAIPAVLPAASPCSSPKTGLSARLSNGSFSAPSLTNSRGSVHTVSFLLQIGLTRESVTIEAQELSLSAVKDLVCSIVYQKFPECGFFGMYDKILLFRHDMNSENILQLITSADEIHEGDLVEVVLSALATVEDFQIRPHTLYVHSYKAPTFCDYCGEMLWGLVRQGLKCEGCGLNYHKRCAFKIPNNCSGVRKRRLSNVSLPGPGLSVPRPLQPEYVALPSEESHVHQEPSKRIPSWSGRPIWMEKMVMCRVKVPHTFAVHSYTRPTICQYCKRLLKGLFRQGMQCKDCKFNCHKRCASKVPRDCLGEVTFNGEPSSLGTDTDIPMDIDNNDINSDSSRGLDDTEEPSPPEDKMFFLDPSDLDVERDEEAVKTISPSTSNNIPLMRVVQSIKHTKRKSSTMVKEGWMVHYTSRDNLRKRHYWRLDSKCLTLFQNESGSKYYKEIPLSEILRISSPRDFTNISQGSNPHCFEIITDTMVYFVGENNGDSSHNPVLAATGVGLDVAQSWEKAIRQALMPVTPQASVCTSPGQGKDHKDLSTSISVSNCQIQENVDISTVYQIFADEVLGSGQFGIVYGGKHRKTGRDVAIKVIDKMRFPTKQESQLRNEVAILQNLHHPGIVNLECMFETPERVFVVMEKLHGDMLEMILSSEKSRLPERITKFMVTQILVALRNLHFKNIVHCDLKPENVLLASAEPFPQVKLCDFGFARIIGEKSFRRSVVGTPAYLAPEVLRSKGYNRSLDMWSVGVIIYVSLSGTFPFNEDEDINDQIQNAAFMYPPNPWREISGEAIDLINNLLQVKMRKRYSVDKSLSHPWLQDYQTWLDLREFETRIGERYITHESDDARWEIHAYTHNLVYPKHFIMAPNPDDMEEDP

[5] = molecular target: ALK tyrosine kinase receptor (Homo sapiens) (UniProt Q9UM73); experiment: Competitive binding affinity to ALK (unknown origin) at 10 uM in presence of ATP relative to control
[6] = molecular target: Protein kinase C theta type (Homo sapiens) (UniProt Q04759); experiment: Competitive binding affinity to PRKCQ (unknown origin) at 10 uM in presence of ATP relative to control
[7] = molecular target: T3, Serine/threonine-protein kinase RIO1 (Homo sapiens) (UniProt Q9BRS2); experiment: Competitive binding affinity to RIOK1 (unknown origin) at 10 uM in presence of ATP relative to control
T3 sequence (whole entry): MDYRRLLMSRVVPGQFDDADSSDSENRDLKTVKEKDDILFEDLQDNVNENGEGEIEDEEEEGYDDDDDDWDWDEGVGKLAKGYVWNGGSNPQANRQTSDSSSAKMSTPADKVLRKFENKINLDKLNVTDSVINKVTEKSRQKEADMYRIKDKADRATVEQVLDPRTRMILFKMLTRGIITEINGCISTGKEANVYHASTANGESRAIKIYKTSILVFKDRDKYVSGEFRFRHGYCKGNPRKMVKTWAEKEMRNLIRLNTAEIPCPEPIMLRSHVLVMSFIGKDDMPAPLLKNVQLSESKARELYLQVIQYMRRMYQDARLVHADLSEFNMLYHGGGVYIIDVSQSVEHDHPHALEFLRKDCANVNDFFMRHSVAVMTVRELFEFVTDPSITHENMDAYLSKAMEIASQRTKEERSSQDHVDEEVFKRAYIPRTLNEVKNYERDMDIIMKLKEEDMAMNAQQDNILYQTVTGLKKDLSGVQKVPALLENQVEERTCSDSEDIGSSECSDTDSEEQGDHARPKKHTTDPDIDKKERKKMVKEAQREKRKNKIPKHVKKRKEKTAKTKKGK

Sequence of ALK tyrosine kinase receptor (Homo sapiens) (Q9UM73 19-1620 limits assumed): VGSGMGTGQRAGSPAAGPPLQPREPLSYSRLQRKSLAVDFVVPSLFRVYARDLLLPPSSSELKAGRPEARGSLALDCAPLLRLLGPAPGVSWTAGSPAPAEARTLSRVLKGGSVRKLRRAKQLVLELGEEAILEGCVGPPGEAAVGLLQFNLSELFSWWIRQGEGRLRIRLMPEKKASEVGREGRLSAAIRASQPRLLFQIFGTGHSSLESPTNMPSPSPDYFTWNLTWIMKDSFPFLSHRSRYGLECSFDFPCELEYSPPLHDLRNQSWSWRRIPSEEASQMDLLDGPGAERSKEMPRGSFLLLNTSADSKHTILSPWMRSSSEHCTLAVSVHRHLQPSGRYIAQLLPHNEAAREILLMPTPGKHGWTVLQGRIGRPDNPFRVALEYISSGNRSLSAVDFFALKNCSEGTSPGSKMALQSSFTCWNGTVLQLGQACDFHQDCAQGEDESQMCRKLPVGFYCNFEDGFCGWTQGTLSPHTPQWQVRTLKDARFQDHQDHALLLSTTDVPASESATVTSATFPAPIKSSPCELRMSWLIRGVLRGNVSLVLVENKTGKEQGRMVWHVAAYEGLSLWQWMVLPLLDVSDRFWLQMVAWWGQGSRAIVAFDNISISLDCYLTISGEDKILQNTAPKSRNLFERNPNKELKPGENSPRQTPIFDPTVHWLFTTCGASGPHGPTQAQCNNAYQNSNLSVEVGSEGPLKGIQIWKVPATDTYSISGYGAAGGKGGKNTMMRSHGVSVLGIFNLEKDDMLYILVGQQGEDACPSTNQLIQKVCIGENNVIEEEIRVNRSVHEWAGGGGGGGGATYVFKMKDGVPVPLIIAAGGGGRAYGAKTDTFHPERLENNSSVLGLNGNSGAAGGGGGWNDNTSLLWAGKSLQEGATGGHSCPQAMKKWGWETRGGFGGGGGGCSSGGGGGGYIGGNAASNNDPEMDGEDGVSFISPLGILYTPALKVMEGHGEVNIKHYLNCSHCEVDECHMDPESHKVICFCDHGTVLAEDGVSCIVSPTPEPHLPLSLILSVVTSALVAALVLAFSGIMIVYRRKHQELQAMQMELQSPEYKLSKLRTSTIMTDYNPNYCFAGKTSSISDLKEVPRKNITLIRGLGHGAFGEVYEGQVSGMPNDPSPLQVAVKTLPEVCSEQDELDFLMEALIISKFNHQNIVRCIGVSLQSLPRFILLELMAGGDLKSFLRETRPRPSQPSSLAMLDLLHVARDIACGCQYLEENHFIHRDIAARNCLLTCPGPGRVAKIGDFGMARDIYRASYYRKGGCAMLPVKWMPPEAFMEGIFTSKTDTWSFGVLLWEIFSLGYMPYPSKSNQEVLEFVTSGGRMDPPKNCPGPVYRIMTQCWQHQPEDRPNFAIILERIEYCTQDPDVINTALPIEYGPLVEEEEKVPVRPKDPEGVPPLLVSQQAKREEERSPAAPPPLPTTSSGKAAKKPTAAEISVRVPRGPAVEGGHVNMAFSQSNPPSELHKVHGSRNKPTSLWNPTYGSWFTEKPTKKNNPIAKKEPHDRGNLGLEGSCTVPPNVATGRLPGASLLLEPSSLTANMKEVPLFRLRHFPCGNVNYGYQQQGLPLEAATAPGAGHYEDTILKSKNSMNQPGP
Sequence of Casein kinase I isoform gamma-3 (Homo sapiens) (Q9Y6M4 whole entry, looked up, canonical isoform): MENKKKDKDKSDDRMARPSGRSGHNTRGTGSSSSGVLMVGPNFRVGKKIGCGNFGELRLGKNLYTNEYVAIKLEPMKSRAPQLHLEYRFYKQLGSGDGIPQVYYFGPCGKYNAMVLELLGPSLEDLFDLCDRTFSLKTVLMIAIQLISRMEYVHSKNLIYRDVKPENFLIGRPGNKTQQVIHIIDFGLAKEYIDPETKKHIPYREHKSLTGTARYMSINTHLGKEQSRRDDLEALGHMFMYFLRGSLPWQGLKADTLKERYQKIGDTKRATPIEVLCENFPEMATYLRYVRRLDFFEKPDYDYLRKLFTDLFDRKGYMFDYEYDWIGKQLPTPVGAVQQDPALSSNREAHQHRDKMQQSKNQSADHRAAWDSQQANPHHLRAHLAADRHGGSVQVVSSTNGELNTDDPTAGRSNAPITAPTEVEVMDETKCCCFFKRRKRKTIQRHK
Sequence of Fibroblast growth factor receptor 4 (Homo sapiens) (P22455 22-802 limits assumed): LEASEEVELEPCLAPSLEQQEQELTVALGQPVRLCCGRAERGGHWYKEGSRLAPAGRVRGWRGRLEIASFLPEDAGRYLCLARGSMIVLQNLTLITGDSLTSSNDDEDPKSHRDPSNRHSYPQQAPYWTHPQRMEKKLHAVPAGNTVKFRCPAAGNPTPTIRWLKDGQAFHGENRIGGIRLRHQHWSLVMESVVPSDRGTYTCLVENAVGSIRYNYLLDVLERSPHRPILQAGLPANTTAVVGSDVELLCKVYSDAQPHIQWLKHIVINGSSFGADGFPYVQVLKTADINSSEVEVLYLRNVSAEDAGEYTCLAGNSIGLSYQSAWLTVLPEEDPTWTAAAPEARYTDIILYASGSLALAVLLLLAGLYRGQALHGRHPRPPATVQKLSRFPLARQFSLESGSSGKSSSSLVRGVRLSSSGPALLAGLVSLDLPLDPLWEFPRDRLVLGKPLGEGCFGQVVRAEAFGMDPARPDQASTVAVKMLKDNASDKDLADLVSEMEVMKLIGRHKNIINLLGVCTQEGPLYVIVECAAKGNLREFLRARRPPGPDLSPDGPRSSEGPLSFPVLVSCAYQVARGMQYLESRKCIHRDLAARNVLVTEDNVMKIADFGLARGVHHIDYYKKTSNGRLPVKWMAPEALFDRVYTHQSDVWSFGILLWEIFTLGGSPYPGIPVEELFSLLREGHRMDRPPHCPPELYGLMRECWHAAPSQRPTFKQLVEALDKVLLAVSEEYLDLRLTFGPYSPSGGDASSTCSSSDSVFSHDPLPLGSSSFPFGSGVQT
Sequence of Protein kinase C theta type (Homo sapiens) (Q04759 whole entry, looked up): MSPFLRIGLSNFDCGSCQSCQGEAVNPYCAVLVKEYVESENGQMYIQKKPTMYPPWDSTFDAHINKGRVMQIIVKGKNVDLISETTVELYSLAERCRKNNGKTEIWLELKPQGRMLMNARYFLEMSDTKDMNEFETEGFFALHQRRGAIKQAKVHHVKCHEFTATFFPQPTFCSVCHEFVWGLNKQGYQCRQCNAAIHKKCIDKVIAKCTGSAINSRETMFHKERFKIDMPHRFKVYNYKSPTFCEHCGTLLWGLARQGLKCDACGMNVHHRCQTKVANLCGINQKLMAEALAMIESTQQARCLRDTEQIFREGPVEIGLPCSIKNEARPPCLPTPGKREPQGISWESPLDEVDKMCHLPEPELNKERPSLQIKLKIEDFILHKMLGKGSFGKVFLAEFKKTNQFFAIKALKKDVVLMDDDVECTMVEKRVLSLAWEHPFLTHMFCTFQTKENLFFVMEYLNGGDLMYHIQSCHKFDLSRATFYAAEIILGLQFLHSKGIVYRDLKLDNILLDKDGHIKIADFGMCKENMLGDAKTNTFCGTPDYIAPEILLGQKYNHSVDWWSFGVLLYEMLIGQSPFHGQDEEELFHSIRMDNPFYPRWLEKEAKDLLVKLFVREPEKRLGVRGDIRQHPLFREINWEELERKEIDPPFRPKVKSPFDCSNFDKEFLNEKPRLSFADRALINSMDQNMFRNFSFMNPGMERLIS

| SMILES | inhibition [1] [%] | inhibition [2] [%] | inhibition [3] [%] | inhibition [4] [%] | inhibition [5] [%] | inhibition [6] [%] | inhibition [7] [%] |
| --- | --- | --- | --- | --- | --- | --- | --- |
| O[C@H]1CC[C@H](Nc2nccc(-n3nnc4ccccc43)n2)CC1 | 96 | < 50 | 95 | 100 | 66 | < 50 | < 50 |
| O[C@H]1CC[C@H](Nc2nccc(-n3ncc4ccccc43)n2)CC1 | < 50 | < 50 | 81 | 96 | 78 | < 50 | < 50 |
| O[C@H]1CC[C@H](Nc2nccc(-c3n[nH]c4ccccc34)n2)CC1 | – | < 50 | – | – | 100 | – | – |
| O[C@H]1CC[C@H](Nc2nccc(-n3ccc4ccccc43)n2)CC1 | < 50 | < 50 | < 50 | 94 | < 50 | < 50 | < 50 |
